Assay results from ChEMBL document CHEMBL3992553, “New nitrofurans amenable by isocyanide multicomponent chemistry are active against multidrug-resistant and poly-resistant Mycobacterium tuberculosis” (Bioorg Med Chem, 2017).
In brackets after ≈: the same amount, converted by molar mass.

Tests used:
Format in all cases: functional
[1] = system: Staphylococcus aureus; assay: Antibacterial activity against methicillin-resistant Staphylococcus aureus DSM 11822 after 18 hrs; conditions: DSM 11822, 18 h
Procedure, shortened: (§1)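 Broth microdilution MIC. Gram-negatives grown overnight at 37 °C in Müller-Hinton broth + 1% glucose, pH 7.2; Gram-positives in trypticase soy broth with yeast extract, pH 7.2. Inoculum 5×10^5 cfu/mL final. Serial dilutions from 100 µM down to 0.2 µM, DMSO ≤1%. 18 h at 37 °C, moist; OD600. MIC = lowest concentration completely suppressing growth.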

[2] = system: Acinetobacter baumannii; assay: Antibacterial activity against Acinetobacter baumannii DSM 30007 after 18 hrs; conditions: DSM 30007, 18 h; procedure, shortened: as §1
[3] = system: Enterococcus faecium; assay: Antibacterial activity against Enterococcus faecium DSM 20477 after 18 hrs; conditions: DSM 20477, 18 h; procedure, shortened: as §1
[4] = system: Escherichia coli; assay: Antibacterial activity against Escherichia coli DSM 1116 after 18 hrs; conditions: DSM 1116, 18 h; procedure, shortened: as §1
[5] = system: Staphylococcus aureus; assay: Antibacterial activity against methicillin-resistant Staphylococcus aureus RKI 11-02670 after 18 hrs; conditions: RKI 11-02670, 18 h; procedure, shortened: as §1
[6] = system: Pseudomonas aeruginosa; assay: Antibacterial activity against Pseudomonas aeruginosa PA7 DSM 24068 after 18 hrs; conditions: PA7 DSM 24068, 18 h; procedure, shortened: as §1
[7] = system: Mycobacterium tuberculosis; assay: Antimycobacterial activity against Mycobacterium tuberculosis H37Rv after 7 days by REMA; conditions: 168 h
Procedure, shortened: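 REMA. 3-week H37Rv culture (2nd generation on Löwenstein–Jensen) vortexed with glass beads, set to 1.0 McFarland in 7H9, diluted 20-fold in 7H9 + OADC. 2-fold dilutions, final 1.6–400 µg/mL, 200 µL wells. 7 days at 35 °C, then resazurin 18 h. Fluorescence ex 520/em 590. MIC where signal plateaued or matched the 1% population control (t test).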

[8] = system: Klebsiella pneumoniae; assay: Antibacterial activity against Klebsiella pneumoniae DSM 11678 after 18 hrs; conditions: DSM 11678, 18 h; procedure, shortened: as §1
[9] = system: Escherichia coli; assay: Growth inhibition of Escherichia coli DSM 1116 at 100 uM after 18 hrs relative to control; conditions: DSM 1116, 18 h, read-out: GI
Procedure, shortened: (§2)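 Gram-negative culture grown overnight at 37 °C in Müller-Hinton broth + 1% glucose, pH 7.2, then tested at 5×10^5 cfu/mL final. Compound at 100 µM from DMSO stock, DMSO ≤1%. Incubated 18 h at 37 °C under moist conditions. OD600 read; value reported as % growth inhibition.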

[10] = system: Pseudomonas aeruginosa; assay: Growth inhibition of Pseudomonas aeruginosa PA7 DSM 24068 at 100 uM after 18 hrs relative to control; conditions: PA7 DSM 24068, 18 h, read-out: GI; procedure, shortened: as §2

Structure (SMILES) | MIC [1] | EC50 [2] | MIC [2] | EC50 [3] | MIC [3] | EC50 [4] | MIC [4] | EC50 [5] | MIC [5] | EC50 [6] | MIC [6] | MIC [7] | EC50 [8] | MIC [8] | inhibition of growth at 100 µM [9] | inhibition of growth at 100 µM [10]
CC1(C(=O)NCc2ccccc2)CSCC(=O)N1/N=C/c1ccc([N+](=O)[O-])o1 (stereo unspecified) | > 100 µM | > 100 µM | > 100 µM | > 100 µM | > 100 µM | > 100 µM | > 100 µM | 64 µM | > 100 µM | > 100 µM | > 100 µM | > 100 µM | > 100 µM | > 100 µM |  | 
CC(C)(C)NC(=O)C1(C)COCC(=O)N1/N=C/c1ccc([N+](=O)[O-])o1 (stereo unspecified) | > 100 µM | > 100 µM | > 100 µM | > 100 µM | > 100 µM | > 100 µM | > 100 µM | 50 µM | > 100 µM | > 100 µM | > 100 µM | > 100 µM | > 100 µM | > 100 µM |  | 
CC1(C(=O)NCc2ccc(Cl)cc2)CCCC(=O)N1/N=C/c1ccc([N+](=O)[O-])o1 (stereo unspecified) | 100 µM (≈ 41.9 µg/mL) |  |  |  | > 100 µM |  |  | 75 µM | 100 µM |  |  | > 100 µM |  |  | 84% | 98%
CC1(C(=O)NC2CCCCC2)COCC(=O)N1/N=C/c1ccc([N+](=O)[O-])o1 (stereo unspecified) | 100 µM (≈ 37.8 µg/mL) |  |  |  | > 100 µM |  |  | 75 µM | 100 µM |  |  | 66 µM (≈ 25 µg/mL) |  |  | 84% | 90%
CC1(C(=O)NCc2ccccc2)COCC(=O)N1/N=C/c1ccc([N+](=O)[O-])o1 (stereo unspecified) | 100 µM (≈ 38.6 µg/mL) |  |  |  | > 100 µM |  |  | 77 µM | 100 µM |  |  | 65 µM (≈ 25.1 µg/mL) |  |  | 83% | 86%
CC1(C(=O)NC2CCCCC2)CCC(=O)N1/N=C/c1ccc([N+](=O)[O-])o1 (stereo unspecified) | > 100 µM |  |  |  | > 100 µM |  |  | 79 µM | ≥ 100 µM |  |  | 70 µM (≈ 25.4 µg/mL) |  |  | 85% | 90%
CC1(C(=O)NC2CCCCC2)CN(S(C)(=O)=O)CC(=O)N1/N=C/c1ccc([N+](=O)[O-])o1 (stereo unspecified) | > 100 µM | > 100 µM | > 100 µM | > 100 µM | > 100 µM | > 100 µM | > 100 µM | 35.7 µM | > 100 µM | > 100 µM | > 100 µM | 55 µM (≈ 25.1 µg/mL) | > 100 µM | > 100 µM |  | 
NCC[C@H](O)C(=O)N[C@@H]1C[C@H](N)[C@@H](O[C@H]2O[C@H](CN)[C@@H](O)[C@H](O)[C@H]2O)[C@H](O)[C@H]1O[C@H]1O[C@H](CO)[C@@H](O)[C@H](N)[C@H]1O [AMIKACIN] |  |  |  |  |  |  |  |  |  | 3.8 µg/mL | 4.5 µg/mL |  |  |  |  | 
O=C(O)c1cn(C2CC2)c2cc(N3CCNCC3)c(F)cc2c1=O [CIPROFLOXACIN] |  | 0.2 µg/mL | 0.2 µg/mL | 2.29 µg/mL | 8 µg/mL | 0.01 µg/mL |  |  |  |  |  |  | 0.05 µg/mL | 0.07 µg/mL |  | 
CC(=O)NC[C@H]1CN(c2ccc(N3CCOCC3)c(F)c2)C(=O)O1 [LINEZOLID] |  |  |  |  |  |  |  | 0.25 µg/mL | 0.62 µg/mL |  |  |  |  |  |  | 
